Screens: PubChem BioAssay, Sanford-Burnham Center for Chemical Genomics
A selection: hits, their analogues and other compounds. The true share with any hit is near 1.7%.
DNMT1 inh: DNMT1 (human) enzyme inhibition; actives 0.83% (n = 360,000); P26358; DNMT1 molecular beacon, Hinp1I cleavage, fluorescence; inhibition (reported as % activation of signal), % at 10 µM; AID 588458; in the data active = inhibition above about 50%
LMPTP block: blocks human LMPTP phosphatase | recombinant LMPTP-A, OMFP fluorogenic substrate, fluorescence intensity | inhibition, % at 20 µM | actives 0.22% (n = 360,000) | P24666;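 active = compounds that cut the enzyme signal by at least half of the control window in the single-dose screen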;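 also: plate controls were DMSO wells with enzyme plus substrate for no effect and substrate without enzyme for full effect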
Target sequence (P24666 whole entry, looked up): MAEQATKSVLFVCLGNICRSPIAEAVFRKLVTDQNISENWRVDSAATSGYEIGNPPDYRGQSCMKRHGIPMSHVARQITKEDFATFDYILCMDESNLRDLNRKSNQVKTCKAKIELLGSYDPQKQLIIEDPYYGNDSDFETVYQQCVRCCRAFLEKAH
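Assay system: LMPTP-A, protein tyrosine phosphatase of low molecular weight / Medium: pH 6.0 Bis-Tris buffer with DTT and Triton X-100 / Schedule: 50 min enzyme reaction at room temperature, protected from light / Measured by: endpoint fluorescence intensity from OMFP dephosphorylation / Read-out basis: % inhibition relative to no-enzyme and uninhibited control wells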
STEP block: STEP (human) phosphatase inhibition. recombinant STEP, OMFP fluorogenic substrate, fluorescence. inhibition, % at 20 µM. actives 0.25% (n = 360,000). AID 588621;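 active = inhibition at 20 µM, scaled per plate between control wells, above about 37%, limit read from the data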;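 also: 0% = DMSO with enzyme and substrate and 100% = substrate only without enzyme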
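System: STEP phosphatase, cell-free reaction; Buffer or medium: Bis-Tris pH 6.0 buffer with DTT, detergent; Incubation: 20 min at room temperature, dark; Measured by: fluorescence, 480/540 nm.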
SUMO1 PPI mod: modulators of human SUMO1-mediated protein-protein interactions; inhibition, % at 20 µM; actives 0.33% (n = 360,000); P63165; SUMO1 binding to a labelled peptide, TR-FRET, 1 h; AID 602429; in the data active = inhibition above about 37%
Target sequence (P63165 whole entry, looked up): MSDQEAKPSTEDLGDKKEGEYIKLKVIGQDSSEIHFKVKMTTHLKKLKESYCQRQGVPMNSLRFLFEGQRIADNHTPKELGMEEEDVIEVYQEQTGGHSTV
Scp1 inh: Scp-1 (human) phosphatase inhibition. actives 0.88% (n = 340,000). Recombinant Scp1, phosphopeptide, malachite green phosphate absorbance. Q9GZU7. inhibition, % at 20 µM. AID 493091;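 active = inhibition above about 50% at 20 µM, limit read from the data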;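 also: plate controls were DMSO wells with enzyme for no effect and wells lacking enzyme for full effect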
Target sequence (Q9GZU7 76-261 limits assumed): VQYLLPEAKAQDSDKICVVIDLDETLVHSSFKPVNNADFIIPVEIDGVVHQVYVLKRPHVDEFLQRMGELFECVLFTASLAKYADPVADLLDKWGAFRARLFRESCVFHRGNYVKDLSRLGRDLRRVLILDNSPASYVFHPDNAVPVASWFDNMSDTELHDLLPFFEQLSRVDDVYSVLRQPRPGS
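Incubation: 45 min enzyme reaction at room temperature / System: truncated SCP-1 phosphatase (76-261aa) / Reagent: Phospho 17-mer peptide substrate / Buffer or medium: Acidic Tris acetate buffer with magnesium and detergent / Signal: absorbance at 630 nm / Doses: one concentration, 20 µM, with 1.0% DMSO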
Scp1 confirm: Scp-1 (human) inhibition, single-dose confirmed; inhibition, % at 20 µM; recombinant SCP-1 catalytic domain, phosphate release, malachite green absorbance; shares compounds with Scp1 inh; actives 61% (n = 2,500);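 also: plate controls were DMSO with enzyme for no effect and buffer wells lacking enzyme for full effect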
Scp-1 MG ctr: counter-screen for Scp-1 inhibitors: colorimetric interference. shares compounds with Scp1 inh. Colorimetric interference counterscreen, malachite green absorbance 630 nm. apparent inhibition (interference), % at 20 µM. 2,500 tested, under 10 active;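 also: compounds added after enzyme reaction finished so only phosphate colour detection is probed; plate controls were DMSO wells with completed Scp-1 reaction for no effect and substrate wells lacking enzyme for full effect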
Scp-1 Tm shift: Scp-1 (human) binding by thermal shift; shares compounds with Scp1 inh; Recombinant SCP1, Sypro Orange thermal shift Tm; thermal shift relative to vanadate control, % at 40 µM; actives 25% (n = 1,500);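 active = substances whose mean melting-temperature shift, as a percentage of the reference inhibitor's shift, reaches about 5.3%, limit read from the data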;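 also: 0% = Tm of DMSO wells and 100% = Tm with sodium orthovanadate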
The depositor's hits bear a star; . = not tested or not shown; ! = not confirmed by another sample.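 The calls were made as follows, unless noted: active = inhibition of at least 30% at 20 µM; inactive = the rest.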

SMILES	DNMT1 inh	LMPTP block	STEP block	SUMO1 PPI mod	Scp1 inh	Scp1 confirm	Scp-1 MG ctr	others
COc1ccc(-c2noc(CCC(=O)N3CCN(c4cccc(OC)c4)CC3)n2)cc1	3	0	1	4	1	.	.
CCOC(=O)c1ccc2c(c1)n(CC)c(/C=C/Nc1ccccc1)[n+]2CC	5	-1	-3	-3	62*	-10	-11
CC1(c2ccccc2)NC(=O)N(CC(=O)N2CCN(S(=O)(=O)c3ccccc3[N+](=O)[O-])CC2)C1=O (stereo unspecified)	2	0	3	-7	50*	9	-12
COc1cc(/C=C2\C(=O)N(CCC#N)N=C2C)ccc1OCC(=O)Nc1ccccc1	-9	-2	4	12	-11	.	.
Cc1cc(Br)ccc1NC(=O)CN(C)C(=O)Cn1c(=O)cnc2ccccc21	-1	-2	1	5	96*	89*	-10	Scp-1 Tm shift=-6
Cc1noc(C)c1NC(=O)N(C)C[C@H]1Oc2ccc(NC(=O)Nc3ccccc3)cc2C(=O)N([C@H](C)CO)C[C@@H]1C	8	-2	-3	1	65*	1	-10
O=C(CN1CCN(Cc2ccc(F)cc2Cl)C1=O)NCCc1ccccc1	7	-1	-1	0	50*	6	-11
O=c1c2c([N+](=O)[O-])cc([N+](=O)[O-])cc2sn1Cc1ccccc1	-1	1	-2	-38	47	.	.
Cc1cccc(NC(=O)CN(CC2CCCO2)C(=O)c2cc3ccccc3o2)c1C (stereo unspecified)	-3	0	1	0	-5	.	.
CN(C)C(=O)c1cnc(-c2ccccc2)nc1-c1ccccc1	2	0	-3	-2	-3	.	.
CCOc1ccc(NC(=O)CNC(=O)c2nn(-c3ccc(OC)c(OC)c3)c(=O)c3ccccc23)cc1	6	2	4	-21	-10	.	.
Cn1c(=O)c2cc(S(=O)(=O)NC(C(=O)Nc3cccnc3)c3ccccc3)ccc2n(C)c1=O (stereo unspecified)	1	-1	4	7	-10	.	.
COc1cccc(OCc2cc(C(=O)N(C)CCOc3ccc(C)cc3)no2)c1	-1	4	4	-1	55*	-19	-22
c1ccc2[nH]c(-c3ccnc4ccccc34)nc2c1	-2	-1	2	-15	100*!	79*	-20	Scp-1 Tm shift=-13
CCN(CC(=O)Nc1c(F)cccc1F)C(=O)c1cc([N+](=O)[O-])ccc1N1CCCCC1	0	0	-3	-36	-4	.	.
Cn1nnnc1Sc1ncnc2scc(-c3cccs3)c12	.	.	.	.	58*	-3	-22
O=C(NCCCN1CCCC1=O)Nc1ccc(Br)cc1Cl	0	0	-1	-4	-2	.	.
CC1CCC(C(C)C)C(OCC[N+](C)(C)C)C1 (stereo unspecified)	5	-3	-2	2	58*	-10	-10
C/C(=N\NS(=O)(=O)c1ccc(C)c([N+](=O)[O-])c1)c1cc2ccccc2o1	5	1	0	-2	4	.	.
COC(=O)c1cc2occc2n1Cc1nc(-c2ccc(Cl)cc2)oc1C	1	1	0	1	-10	.	.
O=C(N/N=C/C=C\c1ccco1)c1ccccn1	21	3	1	-10	52*	39*	-7	Scp-1 Tm shift=5
C/C=C\C=C\C(=O)N1CC2(CC(c3cccc(NC(=O)CC)c3)=NO2)C[C@H]1C(N)=O (stereo partly specified)	-5	-2	0	26	70*	66*	-11	Scp-1 Tm shift=-6
CCOC(=O)c1c(NC(=O)CSc2nccn2C)sc(C(=O)NC)c1C	4	0	3	-1	1	.	.
Cc1ccc(Cl)cc1N1CCN(c2cccc[n+]2C)CC1	9	0	-2	1	99*	-4	-8
Cc1cc2ncn(-c3ncccc3[N+](=O)[O-])c2cc1C	-8	0	-3	-25	-7	.	.
SMILES	DNMT1 inh	LMPTP block	STEP block	SUMO1 PPI mod	Scp1 inh	Scp1 confirm	Scp-1 MG ctr	others
COc1ccc(-c2cc3c(=O)n(CC(=O)N4CCCC4)ncn3n2)cc1	14	1	-1	58*	-8	.	.
COCCCNC(=O)CC1C[C@H](C(=O)N2CCCCC2)[C@@]2(CCc3ccccc3)c3[nH]c4ccc(OC)cc4c3CCN2C1=O (stereo partly specified)	1	-1	0	-5	-5	.	.
CC(C)(C)C(=O)O/N=C(\N)COc1cccc(Cl)c1	2	0	-1	2	79*	-8	-8
O=[N+]([O-])c1cccc2c(S(=O)(=O)N3CCCCC3)cccc12	0	1	3	-34	-6	.	.
CC(C)C[C@@H]1NC(=O)[C@H](CO)NC(=O)c2cc([N+](=O)[O-])cc(I)c2OCC[C@@H](C(N)=O)NC1=O	10	-2	2	-17	-8	.	.
Cc1cc(=O)n2ncnc2n1COCCO	2	1	2	3	3	.	.
C#CCN(C[C@H]1[C@H](OC(=O)NCc2ccccc2F)[C@H](OC(=O)NCc2ccccc2F)C[C@@H](C(=O)OC)[C@H]1C(=O)OC)S(=O)(=O)c1ccc(C)cc1	-8	4	4	-1	.	.	.
COc1ccc(C=C2C(=O)OC(C)(C)OC2=O)cc1OC	0	-2	0	-2	-4	.	.
C[C@H](CO)N1C[C@H](C)[C@@H](CN(C)S(=O)(=O)c2ccccc2)Oc2ccc(NC(=O)c3ccncc3)cc2C1=O	3	1	2	4	7	.	.
Cc1ccc(S(=O)(=O)NC(=O)c2ccc(-c3ccc(C)c4ccccc34)o2)cc1	24	0	4	-3	61*	77*	-4	Scp-1 Tm shift=2
Cc1ccc(S(=O)(=O)CCC(=O)OCC(=O)N2CCc3ccccc32)cc1	0	0	-1	6	60*	-9	-10
